Source: ChEMBL document CHEMBL1122986, “Aldosterone antagonists. 1. Synthesis and activities of 6 beta,7 beta:15 beta,16 beta-dimethylene steroidal spirolactones” (J Med Chem, 1985)
Active and inactive are the calls of the source. The calls are words filed in the database; no cut-off is given here.

Tests used:
[1] = molecular target: T1, Androgen receptor (Rattus norvegicus) (UniProt P15207); assay: Binding affinity for rat androgen receptor compared to dihydrotestosterone; No affinity
T1 sequence (whole entry): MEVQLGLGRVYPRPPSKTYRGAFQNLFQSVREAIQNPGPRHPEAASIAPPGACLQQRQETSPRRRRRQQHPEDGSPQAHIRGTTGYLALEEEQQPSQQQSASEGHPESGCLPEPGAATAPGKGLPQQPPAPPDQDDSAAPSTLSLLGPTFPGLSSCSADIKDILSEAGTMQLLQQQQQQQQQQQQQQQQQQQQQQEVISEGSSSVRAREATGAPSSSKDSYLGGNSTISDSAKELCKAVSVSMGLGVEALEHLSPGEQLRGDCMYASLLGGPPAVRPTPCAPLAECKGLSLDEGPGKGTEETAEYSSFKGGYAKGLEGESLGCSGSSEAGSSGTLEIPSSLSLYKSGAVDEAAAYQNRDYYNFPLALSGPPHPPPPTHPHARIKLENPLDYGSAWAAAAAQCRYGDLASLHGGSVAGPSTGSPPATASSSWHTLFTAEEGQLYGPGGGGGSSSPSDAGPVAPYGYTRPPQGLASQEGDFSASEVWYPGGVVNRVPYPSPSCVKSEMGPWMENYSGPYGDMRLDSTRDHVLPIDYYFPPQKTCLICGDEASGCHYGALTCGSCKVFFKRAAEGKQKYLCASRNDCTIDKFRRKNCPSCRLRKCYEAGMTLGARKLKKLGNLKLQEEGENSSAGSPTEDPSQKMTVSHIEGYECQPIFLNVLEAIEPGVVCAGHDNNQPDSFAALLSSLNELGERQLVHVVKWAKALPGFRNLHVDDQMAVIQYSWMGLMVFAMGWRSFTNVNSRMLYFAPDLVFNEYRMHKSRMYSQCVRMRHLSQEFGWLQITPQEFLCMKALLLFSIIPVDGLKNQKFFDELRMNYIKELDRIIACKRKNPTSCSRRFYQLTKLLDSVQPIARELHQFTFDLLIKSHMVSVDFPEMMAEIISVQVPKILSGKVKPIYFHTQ

[2] = molecular target: T2, Mineralocorticoid receptor (Rattus norvegicus) (UniProt P22199); assay: Relative potency as antialdosterone activity compared to spironolactone 1 hr after oral administration; type: functional, organism-based
T2 sequence (whole entry): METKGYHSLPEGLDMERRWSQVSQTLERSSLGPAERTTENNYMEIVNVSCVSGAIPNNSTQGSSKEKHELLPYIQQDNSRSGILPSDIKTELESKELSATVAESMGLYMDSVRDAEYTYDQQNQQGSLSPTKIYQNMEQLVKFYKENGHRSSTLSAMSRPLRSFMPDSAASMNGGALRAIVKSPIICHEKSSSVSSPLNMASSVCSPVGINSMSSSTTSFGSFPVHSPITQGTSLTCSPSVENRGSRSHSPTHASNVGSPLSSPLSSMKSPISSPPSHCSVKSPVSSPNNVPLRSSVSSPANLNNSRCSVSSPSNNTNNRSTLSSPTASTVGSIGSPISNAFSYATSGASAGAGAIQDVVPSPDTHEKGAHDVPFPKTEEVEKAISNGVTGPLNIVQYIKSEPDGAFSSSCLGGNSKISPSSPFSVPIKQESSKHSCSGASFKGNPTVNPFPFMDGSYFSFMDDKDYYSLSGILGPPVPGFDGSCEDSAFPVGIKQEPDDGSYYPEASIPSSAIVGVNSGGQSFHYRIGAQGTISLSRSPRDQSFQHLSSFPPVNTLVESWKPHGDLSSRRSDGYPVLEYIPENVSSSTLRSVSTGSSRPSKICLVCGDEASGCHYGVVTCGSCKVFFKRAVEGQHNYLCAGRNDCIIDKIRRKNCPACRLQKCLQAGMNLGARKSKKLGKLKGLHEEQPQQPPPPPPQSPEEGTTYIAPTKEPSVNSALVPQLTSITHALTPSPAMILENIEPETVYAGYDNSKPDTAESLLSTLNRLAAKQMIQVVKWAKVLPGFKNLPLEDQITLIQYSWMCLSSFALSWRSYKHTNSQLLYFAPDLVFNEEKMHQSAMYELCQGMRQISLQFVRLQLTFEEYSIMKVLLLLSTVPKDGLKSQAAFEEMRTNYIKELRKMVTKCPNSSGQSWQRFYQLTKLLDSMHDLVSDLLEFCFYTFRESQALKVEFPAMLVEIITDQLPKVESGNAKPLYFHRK
Procedure, shortened: (§1)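 Adrenalectomized Wistar rats (140–160 g) were maintained on fluocortolone caproate 1 mg/kg on the day of surgery and fluocortolone 10 mg/kg sc one day before testing. Rats were infused with saline-glucose (0.05% NaCl, 5% glucose) containing aldosterone 50 μg/L at 3 mL/h. Compounds were given orally 1 h before infusion at 6.7, 13.4 and 26.8 mg/kg. Hourly urine Na and K were measured by flame photometry over 10–15 h.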

[3] = molecular target: T3, Progesterone receptor (Oryctolagus cuniculus) (UniProt P06186); assay: Binding affinity for rat progesterone receptor compared to progesterone; No affinity
T3 sequence (whole entry): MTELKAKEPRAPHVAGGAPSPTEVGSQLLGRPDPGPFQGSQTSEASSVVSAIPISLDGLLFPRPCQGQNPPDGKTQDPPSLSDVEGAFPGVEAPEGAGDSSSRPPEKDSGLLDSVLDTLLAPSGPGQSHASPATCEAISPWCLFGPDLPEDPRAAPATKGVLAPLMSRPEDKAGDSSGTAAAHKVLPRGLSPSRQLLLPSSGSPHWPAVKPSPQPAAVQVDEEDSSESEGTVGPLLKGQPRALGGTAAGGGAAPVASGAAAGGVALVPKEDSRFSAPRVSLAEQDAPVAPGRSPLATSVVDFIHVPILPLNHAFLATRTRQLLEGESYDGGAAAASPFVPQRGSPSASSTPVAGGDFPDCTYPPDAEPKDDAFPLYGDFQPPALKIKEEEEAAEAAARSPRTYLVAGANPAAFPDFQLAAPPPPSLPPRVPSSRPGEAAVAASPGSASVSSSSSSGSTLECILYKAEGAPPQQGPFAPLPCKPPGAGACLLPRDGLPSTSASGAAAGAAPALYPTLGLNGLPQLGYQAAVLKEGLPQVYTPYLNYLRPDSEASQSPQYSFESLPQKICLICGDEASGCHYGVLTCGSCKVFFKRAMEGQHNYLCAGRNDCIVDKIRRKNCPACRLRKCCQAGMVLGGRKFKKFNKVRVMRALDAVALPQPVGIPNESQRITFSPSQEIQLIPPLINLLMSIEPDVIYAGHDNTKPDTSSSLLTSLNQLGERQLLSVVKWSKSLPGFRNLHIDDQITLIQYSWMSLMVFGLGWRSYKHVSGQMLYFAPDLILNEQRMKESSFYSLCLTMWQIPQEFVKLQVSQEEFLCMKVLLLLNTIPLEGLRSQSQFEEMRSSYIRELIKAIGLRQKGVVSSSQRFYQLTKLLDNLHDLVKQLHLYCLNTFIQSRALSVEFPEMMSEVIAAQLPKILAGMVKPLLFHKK

[4] = molecular target: T3, Progesterone receptor (Oryctolagus cuniculus); assay: Progestational activity in rabbit at 30.0 mg/kg oral dose; type: functional, organism-based; parameters: dose 30 mg/kg
Procedure, shortened: (§2)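 Clauberg test in rabbits after oral administration, run by literature procedures. Doses are listed […], and the read-out is the McPhail index.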

[5] = molecular target: T3, Progesterone receptor (Oryctolagus cuniculus); assay: Binding affinity for rat progesterone receptor compared to progesterone
[6] = molecular target: T2, Mineralocorticoid receptor (Rattus norvegicus); assay: Relative potency as antialdosterone activity compared to spironolactone 1 hr after oral administration; No activity; type: functional, organism-based; procedure, shortened: as §1
[7] = molecular target: T1, Androgen receptor (Rattus norvegicus)
[8] = molecular target: T3, Progesterone receptor (Oryctolagus cuniculus); assay: Progestational activity in rabbit at 3.0 mg/kg oral dose; type: functional, organism-based; parameters: dose 3 mg/kg; procedure, shortened: as §2
[9] = molecular target: T3, Progesterone receptor (Oryctolagus cuniculus); assay: Progestational activity in rabbit at 1.0 mg/kg oral dose; type: functional, organism-based; parameters: dose 1 mg/kg; procedure, shortened: as §2
[10] = molecular target: T3, Progesterone receptor (Oryctolagus cuniculus); assay: Progestational activity in rabbit at 0.3 mg/kg oral dose; type: functional, organism-based; parameters: dose 0.3 mg/kg; procedure, shortened: as §2
[11] = molecular target: T2, Mineralocorticoid receptor (Rattus norvegicus); assay: Relative potency as antialdosterone activity compared to spironolactone 1 hr after oral administration; NA denotes no activity; type: functional, organism-based; procedure, shortened: as §1

Structure (SMILES)	Competition factor [1]	MRP [2]	Competition factor [5]	MRP [6]	also measured
CC12C=C(Cl)C(=O)C=C1C1CC1C1C2CCC2(C)C1C1CC1[C@@]21CCC(=O)O1 (some centres undefined)	–	–	33	inactive	–
CC12C(=CC(=O)C[C@@H]1S)C1CC1C1C2CCC2(C)C1C1CC1[C@@]21CCC(=O)O1 (some centres undefined)	–	> 100	5.8	–	McPhail index [4]: 3.5; Competition factor [7]: 63
CC12C=CC(=O)C=C1C1CC1C1C2CCC2(C)C1C1CC1[C@@]21CCC(=O)O1 (some centres undefined)	–	745	6.5	–	McPhail index [8]: 2.7; McPhail index [9]: 2.2; McPhail index [10]: 1; Competition factor [7]: 150
CC(=O)S[C@H]1CC(=O)C=C2C3CC3C3C(CCC4(C)C3C3CC3[C@@]43CCC(=O)O3)C21C (some centres undefined)	–	100	–	–	Competition factor [3]: inactive
CC1=CC2(C)C(=CC1=O)C1CC1C1C2CCC2(C)C1C1CC1[C@@]21CCC(=O)O1 (some centres undefined)	–	–	35	inactive	–
C[C@]12CCC(=O)C=C1[C@@H]1C[C@@H]1[C@H]1[C@@H]3[C@@H]4C[C@@H]4[C@@]4(CCC(=O)O4)[C@@]3(C)CC[C@@H]12	–	685	2.7	–	–
C=C1CC2(C)C(=CC1=O)C1CC1C1C2CCC2(C)C1C1CC1[C@@]21CCC(=O)O1 (some centres undefined)	inactive	–	18	inactive	–
CC12C(=CC(=O)C[C@@H]1C#N)C1CC1C1C2CCC2(C)C1C1CC1[C@@]21CCC(=O)O1 (some centres undefined)	–	–	–	–	MRP [11]: inactive
CC12CCC(=O)C=C1C1CC1C1C2[C@H](O)CC2(C)C1C1CC1[C@@]21CCC(=O)O1 (some centres undefined)	inactive	–	195	inactive	–
CC12CCC(=O)C=C1C1CC1C1C2CC(O)C2(C)C1C1CC1[C@@]21CCC(=O)O1 (some centres undefined)	inactive	–	25	inactive	–
C[C@H]1CC2(C)C(=CC1=O)C1CC1C1C2CCC2(C)C1C1CC1[C@@]21CCC(=O)O1 (some centres undefined)	inactive	100	30	–	–
CC(=O)S[C@@H]1CC2=CC(=O)CC[C@]2(C)[C@H]2CC[C@@]3(C)[C@@H](CC[C@@]34CCC(=O)O4)[C@H]12	–	100	21	–	–

Now from value to compound, other results behind:

Competition factor [1]	MRP [2]	Competition factor [5]	MRP [6]	Structure (SMILES)	also measured
inactive	240	–	–	CS[C@H]1CC(=O)C=C2C3CC3C3C(CCC4(C)C3C3CC3[C@@]43CCC(=O)O3)C21C (some centres undefined)	Competition factor [3]: inactive; McPhail index [4]: 3.8
inactive	< 100	105	–	C[C@@H]1CC2(C)C(=CC1=O)C1CC1C1C2CCC2(C)C1C1CC1[C@@]21CCC(=O)O1 (some centres undefined)	–
inactive	45	19	–	CC12C(=CC(=O)CC1O)C1CC1C1C2CCC2(C)C1C1CC1[C@@]21CCC(=O)O1 (some centres undefined)	–
–	520	2.1	–	CC12C(=CC(=O)[C@@H]3C[C@@H]31)C1CC1C1C2CCC2(C)C1C1CC1[C@@]21CCC(=O)O1 (some centres undefined)	Competition factor [7]: 25
–	100	–	–	C[C@H]1CC(=O)C=C2C3CC3C3C(CCC4(C)C3C3CC3[C@@]43CCC(=O)O3)C21C (some centres undefined)	Competition factor [7]: 70
–	–	–	inactive	CC12CCC(=O)C(Cl)=C1C1CC1C1C2CCC2(C)C1C1CC1[C@@]21CCC(=O)O1 (some centres undefined)	–
